# Test results: ChEMBL document CHEMBL1140864, “The synthesis of ursolic acid derivatives with cytotoxic activity and the investigation of their preliminary mechanism of action” (Bioorg Med Chem, 2009)
# Key:
# [1] = tested on: HeLa; assay: Antiproliferative activity against human HeLa cells at 10 uM after 96 hrs by MTT assay; assay type: functional
# Summary of the method: (§1)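 Same MTT set-up (RPMI 1640/10% FBS, 1.0–2.0 × 10³ cells per well, 96 h exposure, 4 h MTT, formazan in DMSO read at 490 nm). Value is the percent inhibition at a single 10 µM concentration. Experiments repeated at least three times.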
# [2] = tested on: HeLa; assay: Antiproliferative activity against human HeLa cells after 96 hrs by MTT assay; assay type: functional, cell-based
# Summary of the method: (§2)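 Cells grown in RPMI 1640 with 10% FBS and penicillin/streptomycin at […] °C, 5% CO2. Trypsinised cells seeded at 1.0–2.0 × 10³ per well overnight, then exposed to a concentration range in medium for 96 h. MTT (1 mg/mL) added for 4 h, formazan dissolved in DMSO, read at 490 nm. IC50 is the concentration that cuts cell number to 50%; at least three repeats.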
# [3] = tested on: BGC-823; assay: Antiproliferative activity against human BGC823 cells at 10 uM after 96 hrs by MTT assay; assay type: functional; details: BGC-823, 96 h; summary of the method: as §1
# [4] = tested on: BGC-823; assay: Antiproliferative activity against human BGC823 cells after 96 hrs by MTT assay; assay type: functional, cell-based; details: BGC-823, 96 h; summary of the method: as §2
# [5] = tested on: SK-OV-3; assay: Antiproliferative activity against human SKOV3 cells at 10 uM after 96 hrs by MTT assay; assay type: functional; details: SK-OV-3, 96 h; summary of the method: as §1
# [6] = tested on: SK-OV-3; assay: Antiproliferative activity against human SKOV3 cells after 96 hrs by MTT assay; assay type: functional, cell-based; details: SK-OV-3, 96 h; summary of the method: as §2
# [7] = tested on: HeLa; assay: Cell cycle arrest in human HeLa cells by accumulation at G1 phase at 2.5 uM after 24 hrs using PI staining by flow cytometry; assay type: functional
# Summary of the method: (§3)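 HeLa cells exposed for 24 h to 2.5, 5.0 or 10.0 µM; vehicle control 0.1% DMSO. Cellular DNA stained with propidium iodide, and cell-cycle phase fractions measured by flow cytometry. Experiments done three times.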
# [8] = tested on: HeLa; assay: Cell cycle arrest in human HeLa cells by accumulation at S phase at 2.5 uM after 24 hrs using PI staining by flow cytometry; assay type: functional; summary of the method: as §3
# [9] = tested on: HeLa; assay: Cell cycle arrest in human HeLa cells by accumulation at G2/M phase at 2.5 uM after 24 hrs using PI staining by flow cytometry; assay type: functional; summary of the method: as §3
# [10] = tested on: HeLa; assay: Cell cycle arrest in human HeLa cells by accumulation at G1 phase at 5.0 uM after 24 hrs using PI staining by flow cytometry; assay type: functional; summary of the method: as §3
# [11] = tested on: HeLa; assay: Cell cycle arrest in human HeLa cells by accumulation at S phase at 5.0 uM after 24 hrs using PI staining by flow cytometry; assay type: functional; summary of the method: as §3
# [12] = tested on: HeLa; assay: Cell cycle arrest in human HeLa cells by accumulation at G2/M phase at 5.0 uM after 24 hrs using PI staining by flow cytometry; assay type: functional; summary of the method: as §3
# [13] = tested on: HeLa; assay: Cell cycle arrest in human HeLa cells by accumulation at G1 phase at 10.0 uM after 24 hrs using PI staining by flow cytometry; assay type: functional; summary of the method: as §3
# [14] = tested on: HeLa; assay: Cell cycle arrest in human HeLa cells by accumulation at S phase at 10.0 uM after 24 hrs using PI staining by flow cytometry; assay type: functional; summary of the method: as §3
# [15] = tested on: HeLa; assay: Cell cycle arrest in human HeLa cells by accumulation at G2/M phase at 10.0 uM after 24 hrs using PI staining by flow cytometry; assay type: functional; summary of the method: as §3
# [16] = tested on: HeLa; assay: Induction of apoptosis in human HeLa cells assessed as apoptotic cells at 10 uM by flow cytometry; assay type: functional
# Summary of the method: (§4)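 HeLa cells given 2.5, 5.0 or 10.0 µM and stained with propidium iodide. Apoptotic cells counted by flow cytometry as nuclei with sub-diploid DNA content, the region below the G1 peak; untreated cells served as control. Run three times.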
# [17] = tested on: HeLa; assay: Induction of apoptosis in human HeLa cells assessed as sub-diploid DNA content after 24 hrs by flow cytometry; assay type: functional, cell-based; summary of the method: as §4
# [18] = tested on: HeLa; assay: Induction of apoptosis in human HeLa cells assessed as DNA fragmentation after 24 hrs by agarose gel electrophoresis; assay type: functional, cell-based
# Summary of the method: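 HeLa cells treated for 24 h, washed twice in PBS and lysed in 100 mM NaCl, 10 mM Tris–HCl pH 8.0, 25 mM EDTA, 0.1 mg/ml proteinase K at 50 °C for 12 h. DNA taken through phenol/chloroform/isoamyl alcohol and chloroform/isoamyl alcohol extraction, centrifuged at 12,000g for 30 min, then run on an agarose gel to look for laddering.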
IC50 [2] [µM],IC50 [4] [µM],SMILES,inhibition at 10 µM [1] [%],inhibition at 10 µM [3] [%],other results
> 10,–,C[C@H]1[C@H](C)CC[C@]2(C(=O)NC(CO)C(=O)O)CC[C@]3(C)C(=CC[C@@H]4[C@@]5(C)CC[C@H](O)C(C)(C)[C@@H]5CC[C@]43C)[C@H]12 (stereo not given in full),16.8,–,–
4.3,> 10,COC(=O)C(CO)NC(=O)[C@]12CC[C@@H](C)[C@H](C)[C@H]1C1=CC[C@@H]3[C@@]4(C)CC[C@H](OC(C)=O)C(C)(C)[C@@H]4CC[C@@]3(C)[C@]1(C)CC2 (stereo not given in full),59.9,15.7,–
10.8,–,CC(=O)O[C@H]1CC[C@]2(C)[C@H]3CC=C4[C@@H]5[C@@H](C)[C@H](C)CC[C@]5(C(=O)NCCO)CC[C@@]4(C)[C@]3(C)CC[C@H]2C1(C)C,50.3,–,–
> 10,–,C[C@H]1[C@H](C)CC[C@]2(C(=O)NCC(=O)O)CC[C@]3(C)C(=CC[C@@H]4[C@@]5(C)CC[C@H](O)C(C)(C)[C@@H]5CC[C@]43C)[C@H]12,15.6,–,–
> 10,–,CC(=O)O[C@H]1CC[C@]2(C)[C@H]3CC=C4[C@@H]5[C@@H](C)[C@H](C)CC[C@]5(C(=O)O)CC[C@@]4(C)[C@]3(C)CC[C@H]2C1(C)C [O-ACETYLURSOLIC ACID],37.8,–,–
2.62,8.3,CC(=O)OCC(C)NC(=O)[C@]12CC[C@@H](C)[C@H](C)[C@H]1C1=CC[C@@H]3[C@@]4(C)CC[C@H](OC(C)=O)C(C)(C)[C@@H]4CC[C@@]3(C)[C@]1(C)CC2 (stereo not given in full),69.3,56.3,inhibition at 10 µM [5]: 70.5%; IC50 [6]: 2.24 µM; Activity [7]: 47%; Activity [8]: 39.4%; Activity [9]: 13.6%; Activity [10]: 46.7%; Activity [11]: 44.8%; Activity [12]: 8.5%; Activity [13]: 36.7%; Activity [14]: 54%; Activity [15]: 9.3%; Activity [16]: 32.5%; Activity [17]: Dose-dependent effect; Activity [18]: Dose-dependent effect
1.13,> 10,CC(=O)OCCNC(=O)[C@]12CC[C@@H](C)[C@H](C)[C@H]1C1=CC[C@@H]3[C@@]4(C)CC[C@H](OC(C)=O)C(C)(C)[C@@H]4CC[C@@]3(C)[C@]1(C)CC2,73.5,42,inhibition at 10 µM [5]: 54.8%; IC50 [6]: 6.09 µM; Activity [7]: 41.1%; Activity [8]: 49.8%; Activity [9]: 9.2%; Activity [10]: 41.8%; Activity [11]: 45.9%; Activity [12]: 12.3%; Activity [13]: 51.1%; Activity [14]: 44.8%; Activity [15]: 4.2%; Activity [16]: 35.3%; Activity [17]: Dose-dependent effect; Activity [18]: Dose-dependent effect
> 10,> 10,CC(=O)OCc1ccccc1NC(=O)[C@]12CC[C@@H](C)[C@H](C)[C@H]1C1=CC[C@@H]3[C@@]4(C)CC[C@H](OC(C)=O)C(C)(C)[C@@H]4CC[C@@]3(C)[C@]1(C)CC2,30.5,13,inhibition at 10 µM [5]: 1.19%; IC50 [6]: > 10 µM
> 10,–,COC(=O)C(Cc1ccccc1)NC(=O)[C@]12CC[C@@H](C)[C@H](C)[C@H]1C1=CC[C@@H]3[C@@]4(C)CC[C@H](OC(C)=O)C(C)(C)[C@@H]4CC[C@@]3(C)[C@]1(C)CC2 (stereo not given in full),32.9,–,–
1.63,–,CC(=O)O[C@H]1CC[C@]2(C)[C@H]3CC=C4[C@@H]5[C@@H](C)[C@H](C)CC[C@]5(C(=O)Nc5ccccc5CO)CC[C@@]4(C)[C@]3(C)CC[C@H]2C1(C)C,77.5,–,–
9.04,> 10,COC(=O)C(Cc1ccc(O)cc1)NC(=O)[C@]12CC[C@@H](C)[C@H](C)[C@H]1C1=CC[C@@H]3[C@@]4(C)CC[C@H](OC(C)=O)C(C)(C)[C@@H]4CC[C@@]3(C)[C@]1(C)CC2 (stereo not given in full),51.5,41.6,–
4.86,> 10,COC(=O)CNC(=O)[C@]12CC[C@@H](C)[C@H](C)[C@H]1C1=CC[C@@H]3[C@@]4(C)CC[C@H](OC(C)=O)C(C)(C)[C@@H]4CC[C@@]3(C)[C@]1(C)CC2,61.7,17.9,–
> 10,> 10,C[C@H]1[C@H](C)CC[C@]2(C(=O)O)CC[C@]3(C)C(=CC[C@@H]4[C@@]5(C)CC[C@H](O)C(C)(C)[C@@H]5CC[C@]43C)[C@H]12 [URSOLIC ACID],12.4,10.2,inhibition at 10 µM [5]: 9.06%; IC50 [6]: > 10 µM
–,0.016,CC(=O)O[C@H]1C(=O)[C@@]2(C)[C@H]([C@H](OC(=O)c3ccccc3)[C@]3(O)C[C@H](OC(=O)[C@H](O)[C@@H](NC(=O)c4ccccc4)c4ccccc4)C(C)=C1C3(C)C)[C@]1(OC(C)=O)CO[C@@H]1C[C@@H]2O [PACLITAXEL],–,–,IC50 [6]: 0.001 µM
6.86,–,COC(=O)C(NC(=O)[C@]12CC[C@@H](C)[C@H](C)[C@H]1C1=CC[C@@H]3[C@@]4(C)CC[C@H](OC(C)=O)C(C)(C)[C@@H]4CC[C@@]3(C)[C@]1(C)CC2)C(C)O (stereo not given in full),55.9,–,–
5.44,–,CC(=O)O[C@H]1CC[C@]2(C)[C@H]3CC=C4[C@@H]5[C@@H](C)[C@H](C)CC[C@]5(C(=O)NC(C)CO)CC[C@@]4(C)[C@]3(C)CC[C@H]2C1(C)C (stereo not given in full),58.4,–,–
> 10,–,C[C@H]1[C@H](C)CC[C@]2(C(=O)NC(Cc3ccc(O)cc3)C(=O)O)CC[C@]3(C)C(=CC[C@@H]4[C@@]5(C)CC[C@H](O)C(C)(C)[C@@H]5CC[C@]43C)[C@H]12 (stereo not given in full),23.6,–,–
> 10,–,C[C@H]1[C@H](C)CC[C@]2(C(=O)NC(Cc3ccccc3)C(=O)O)CC[C@]3(C)C(=CC[C@@H]4[C@@]5(C)CC[C@H](O)C(C)(C)[C@@H]5CC[C@]43C)[C@H]12 (stereo not given in full),27.5,–,–
> 10,–,CCC(C)C(NC(=O)[C@]12CC[C@@H](C)[C@H](C)[C@H]1C1=CC[C@@H]3[C@@]4(C)CC[C@H](O)C(C)(C)[C@@H]4CC[C@@]3(C)[C@]1(C)CC2)C(=O)O (stereo not given in full),16.8,–,inhibition at 10 µM [5]: 5.01%; IC50 [6]: > 10 µM
> 10,–,CC(O)C(NC(=O)[C@]12CC[C@@H](C)[C@H](C)[C@H]1C1=CC[C@@H]3[C@@]4(C)CC[C@H](O)C(C)(C)[C@@H]4CC[C@@]3(C)[C@]1(C)CC2)C(=O)O (stereo not given in full),22,–,–
> 10,–,CCC(C)C(NC(=O)[C@]12CC[C@@H](C)[C@H](C)[C@H]1C1=CC[C@@H]3[C@@]4(C)CC[C@H](OC(C)=O)C(C)(C)[C@@H]4CC[C@@]3(C)[C@]1(C)CC2)C(=O)OC (stereo not given in full),15.9,–,–
